From ChEMBL document CHEMBL1126647, “Fluorine-18-labeled progestin ketals: synthesis and target tissue uptake selectivity of potential imaging agents for receptor-positive breast tumors” (J Med Chem, 1993)

How the values were obtained:
Type in all cases: functional, tissue-based
[1] = biological target: T1, Progesterone receptor (Rattus norvegicus) (UniProt Q63449); assay: Tissue distribution in liver 3 hr after [18F]-4 injection into estrogen-primed immature rats
T1 sequence (whole entry): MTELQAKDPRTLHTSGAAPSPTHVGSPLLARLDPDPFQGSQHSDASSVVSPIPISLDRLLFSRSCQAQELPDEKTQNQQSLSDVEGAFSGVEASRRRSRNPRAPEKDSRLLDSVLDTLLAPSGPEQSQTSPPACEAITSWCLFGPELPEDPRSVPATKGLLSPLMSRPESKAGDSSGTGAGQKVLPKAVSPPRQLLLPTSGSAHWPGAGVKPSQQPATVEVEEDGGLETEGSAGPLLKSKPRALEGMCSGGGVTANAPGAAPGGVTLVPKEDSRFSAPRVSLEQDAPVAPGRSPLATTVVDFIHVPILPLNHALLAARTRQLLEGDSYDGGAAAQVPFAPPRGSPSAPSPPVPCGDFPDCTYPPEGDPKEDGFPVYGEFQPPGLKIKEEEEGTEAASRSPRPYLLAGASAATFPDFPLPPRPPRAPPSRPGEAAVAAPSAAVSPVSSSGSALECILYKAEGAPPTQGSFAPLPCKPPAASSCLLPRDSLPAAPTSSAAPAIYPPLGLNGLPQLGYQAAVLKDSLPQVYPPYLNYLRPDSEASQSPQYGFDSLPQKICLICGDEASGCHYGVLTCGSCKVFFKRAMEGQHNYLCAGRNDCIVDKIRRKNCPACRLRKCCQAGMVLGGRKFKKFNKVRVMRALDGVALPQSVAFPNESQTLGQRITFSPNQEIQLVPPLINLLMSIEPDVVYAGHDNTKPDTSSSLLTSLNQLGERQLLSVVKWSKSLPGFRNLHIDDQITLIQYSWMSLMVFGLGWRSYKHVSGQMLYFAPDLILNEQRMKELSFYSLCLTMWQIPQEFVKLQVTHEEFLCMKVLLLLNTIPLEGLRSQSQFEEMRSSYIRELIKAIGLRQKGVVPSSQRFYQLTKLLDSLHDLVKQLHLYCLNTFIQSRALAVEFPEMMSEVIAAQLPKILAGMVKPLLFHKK
Method in brief: (§1)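 Immature female Sprague-Dawley rats, estradiol-primed (5 μg s.c. in 20% ethanol/sunflower oil, two successive days, used 24 h later). Tracer (30 Ci/mmol) in 10% ethanol/saline was injected iv into the tail vein under ether anesthesia. Animals were decapitated 3 h postinjection; organs weighed and gamma-counted. %ID/g, mean ± SD, n = 5.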

[2] = biological target: T1, Progesterone receptor (Rattus norvegicus); assay: Tissue distribution in uterus 1 hr after [18F]-4 injection into estrogen-primed immature rats co-injected with uterin uptake blocker (ORG 2058)
Method in brief: (§2)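 Blocking group: estrogen-primed immature female Sprague-Dawley rats (estradiol 5 μg s.c. ×2 days, used 24 h later). ORG 2058 18 μg was co-injected with the tracer dose iv via tail vein, 0.2 mL injection volume in 10% ethanol/saline. Killed 1 h later; tissues weighed and gamma-counted. Results as %ID/g or ratios, mean ± SD, n = 5.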

[3] = biological target: T1, Progesterone receptor (Rattus norvegicus); assay: Tissue distribution in lung 1 hr after [18F]4 injection into estrogen-primed immature rats co-injected with uterine uptake blocker (ORG 2058); method in brief: as §2
[4] = biological target: T1, Progesterone receptor (Rattus norvegicus); assay: Tissue distribution in liver 1 hr after [18F]4 injection into estrogen-primed immature rats co-injected with uterine uptake blocker (ORG 2058); method in brief: as §2
[5] = biological target: T1, Progesterone receptor (Rattus norvegicus); assay: Tissue distribution in blood 1 hr after [18F]4 injection into estrogen-primed immature rats co-injected uterine uptake blocker (ORG 2058); method in brief: as §2
[6] = biological target: T1, Progesterone receptor (Rattus norvegicus); assay: Tissue distribution in uterus/muscle 1 hr after [18F]4 injection into estrogen-primed immature rats co-injected ORG 2058 (uterine uptake blocker); method in brief: as §2
[7] = biological target: T1, Progesterone receptor (Rattus norvegicus); assay: Tissue distribution in fat 1 hr after [18F]4 injection into estrogen-primed immature rats co-injected with uterine uptake blocker (ORG 2058); settings: Adipose tissue; method in brief: as §2
[8] = biological target: T1, Progesterone receptor (Rattus norvegicus); assay: Tissue distribution in muscle 1 hr after [18F]4 injection into estrogen-primed immature rats co-injected with uterine uptake blocker (ORG2058); method in brief: as §2
[9] = biological target: T1, Progesterone receptor (Rattus norvegicus); assay: Tissue distribution in bone 3 hr after [18F]4 injection into estrogen-primed immature rats; settings: Bone element; method in brief: as §1

Injected dose/g [1] [%] | Injected dose/g [2] [%] | Injected dose/g [3] [%] | Injected dose/g [4] [%] | Injected dose/g [5] [%] | uterus/muscle ratio [6] | Injected dose/g [7] [%] | Injected dose/g [8] [%] | Injected dose/g [9] [%] | Structure (SMILES)
1.93 | 1.27 | 1.26 | 3.16 | 0.43 | 1.69 | 3.77 | 0.76 | 1.69 | CC(=O)[C@@]12O[C@](C)(c3ccc(F)cc3)O[C@@H]1CC1C3CCC4=CC(=O)CC[C@]4(C)C3CC[C@@]12C (stereo partly drawn)
1.36 | 0.86 | 0.54 | 3.56 | 0.23 | 2.42 | 2.76 | 0.35 | 0.64 | C[C@@]1(c2ccc(F)cc2)O[C@@H]2CC3C4CCC5=CC(=O)CC[C@@H]5C4CC[C@]3(C)[C@]2(C(=O)CO)O1 (stereo partly drawn)
